Activity calls are given as the source filed them. The rule behind the calls is not given here.
How the values were obtained:
[1] = target: Dipeptidyl peptidase 1 (Bos taurus) (UniProt Q3ZCJ8); assay: Inhibition of bovine cathepsin C at 10 uM
[2] = test system: A2780; assay: Cytotoxicity against human A2780 cells; type: functional, cell-based
Outline: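 Antiproliferative activity was measured in A2780 ovarian carcinoma cells with a standard colorimetric assay of cell proliferation and viability. Results are expressed as IC50.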

[3] = AUC (0 to infinity) in CD1 mouse at 10 mg/kg, po; type: ADME, organism-based; parameters: time infinity, dose 10 mg/kg, route oral; conditions: plasma
Outline: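 CD-1 mice received a single dose by the iv or oral route. AUC from 0 to infinity was reported with terminal half-life, Vss, clearance and absolute oral bioavailability.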

[4] = species: Homo sapiens; assay: Inhibition of human tryptase at 10 uM
[5] = species: Homo sapiens; assay: Inhibition of human chymotrypsin at 10 uM
[6] = target: Macrophage metalloelastase (Homo sapiens) (UniProt P39900); assay: Inhibition of human MMP12 at 10 uM
[7] = test system: Mus musculus; assay: Inhibition of 20S proteasome beta5beta1 subunit binding in human RPMI 8226 cells xenografted mouse; type: functional, organism-based
[8] = Half life in CD1 mouse at 10 mg/kg, po; type: ADME, organism-based; parameters: dose 10 mg/kg, route oral; conditions: in vivo
Outline: (§1)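 Female Sprague–Dawley rats and CD-1 mice each received a single iv or oral (po) dose. Terminal half-life and systemic clearance were estimated from plasma exposure over time, alongside AUC0→∞, Vss and absolute oral bioavailability.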

[9] = target: Pro-cathepsin H (Homo sapiens) (UniProt P09668); assay: Inhibition of human cathepsin H at 10 uM
[10] = target: Cytochrome P450 2C9 (Homo sapiens, UniProt P11712); assay: Inhibition of human recombinant CYP2C9 upto 30 uM; type: ADME; conditions: recombinant enzyme
Outline: (§2)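 Recombinant human P-450 isoforms (1A2, 2C9, 2C19, 2D6) with fluorescent P-450 substrates; tested at concentrations up to 30 µM to gauge inhibition.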

[11] = target: Caspase-7 (Homo sapiens) (UniProt P55210); assay: Inhibition of human caspase 7 at 10 uM
[12] = target: Cytochrome P450 3A4 (Homo sapiens, UniProt P08684); assay: Inhibition of human recombinant CYP3A4; type: ADME
[13] = target: Procathepsin L (Homo sapiens) (UniProt P07711); assay: Inhibition of human cathepsin L at 10 uM
[14] = target: Prothrombin (Homo sapiens) (UniProt P00734); assay: Inhibition of human thrombin at 10 uM
[15] = Volume of distribution at steady state in Sprague-Dawley rat at 0.2 mg/kg, iv; type: ADME, organism-based; parameters: dose 0.2 mg/kg, route intravenous; conditions: in vivo, read-out: Vdss
Outline: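 Single-dose pharmacokinetics after iv or oral administration in female Sprague–Dawley rats and in CD-1 mice; plasma exposure (AUC0–∞) used to derive steady-state volume of distribution, clearance, terminal half-life and absolute oral bioavailability.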

[16] = target: Cathepsin G (Homo sapiens) (UniProt P08311); assay: Inhibition of human cathepsin G at 10 uM
[17] = target: Interstitial collagenase (Homo sapiens) (UniProt P03956); assay: Inhibition of human MMP1 at 10 uM
[18] = target: Matrilysin (Homo sapiens) (UniProt P09237); assay: Inhibition of human MMP7 at 10 uM
[19] = target: Coagulation factor VII (Homo sapiens) (UniProt P08709); assay: Inhibition of human factor 7a at 10 uM
[20] = target: Chymase (Homo sapiens, UniProt P23946); assay: Inhibition of human chymase
[21] = Half life in Sprague-Dawley rat at 0.8 mg/kg, po; type: ADME, organism-based; parameters: dose 0.8 mg/kg, route oral; conditions: in vivo; outline: as §1
[22] = target: Caspase-3 (Homo sapiens) (UniProt P42574); assay: Inhibition of human caspase 3 at 10 uM
[23] = target: Neutrophil collagenase (Homo sapiens) (UniProt P22894); assay: Inhibition of human MMP8 at 10 uM
[24] = target: Neutrophil elastase (Homo sapiens) (UniProt P08246); assay: Inhibition of human neutrophil elastase 2 at 10 uM
[25] = Half life in Sprague-Dawley rat at 0.2 mg/kg, iv; type: ADME, organism-based; parameters: dose 0.2 mg/kg, route intravenous; conditions: in vivo; outline: as §1
[26] = Metabolic stability in mouse liver microsomes; type: ADME, Microsome
[27] = Protein binding in dog plasma; type: ADME, cell-free, Canis lupus familiaris; conditions: read-out: PPB (converted)
[28] = target: Cathepsin D (Homo sapiens) (UniProt P07339); assay: Inhibition of human cathepsin D at 10 uM
[29] = Clearance in Sprague-Dawley rat at 0.2 mg/kg, iv; type: ADME, organism-based; parameters: dose 0.2 mg/kg, route intravenous; conditions: in vivo; outline: as §1
[30] = target: Cytochrome P450 2C19 (Homo sapiens, UniProt P33261); assay: Inhibition of human recombinant CYP2C19 upto 30 uM; type: ADME; conditions: recombinant enzyme; outline: as §2
[31] = target: Neutrophil elastase (Homo sapiens, UniProt P08246); assay: Inhibition of human neutrophil elastase 2
[32] = target: Chymase (Homo sapiens) (UniProt P23946); assay: Inhibition of human chymase at 10 uM
[33] = target: Cathepsin S (Homo sapiens) (UniProt P25774); assay: Inhibition of human cathepsin S at 10 uM
[34] = target: Caspase-9 (Homo sapiens) (UniProt P55211); assay: Inhibition of human caspase 9 at 10 uM
[35] = AUC (0 to infinity) in Sprague-Dawley rat at 0.8 mg/kg, po; type: ADME, organism-based; parameters: dose 0.8 mg/kg, route oral, time infinity; conditions: plasma
Outline: (§3)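 Female Sprague–Dawley rats received a single dose by the iv or oral route. AUC from 0 to infinity was reported alongside terminal half-life, Vss, clearance and absolute oral bioavailability.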

[36] = target: Caspase-1 (Homo sapiens) (UniProt P29466); assay: Inhibition of human caspase 1 at 10 uM
[37] = target: Stromelysin-1 (Homo sapiens) (UniProt P08254); assay: Inhibition of human MMP3 at 10 uM
[38] = Inhibition of bacterial prolyl oligopeptidase at 10 uM
[39] = Oral bioavailability in Sprague-Dawley rat at 0.8 mg/kg; type: ADME, organism-based; conditions: in vivo
Outline: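 Female Sprague-Dawley rats given a single iv dose (0.2 mg/kg) and a single oral dose (0.8 mg/kg). Plasma AUC0-∞ was determined, and absolute oral bioavailability F (%) was derived by comparing oral with iv exposure.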

[40] = target: Plasma kallikrein (Homo sapiens) (UniProt P03952); assay: Inhibition of human plasma kallikrein at 10 uM
[41] = target: Trypsin (Homo sapiens) (UniProt P07477+P07478+P35030); assay: Inhibition of human trypsin at 10 uM; type: protein assay
[42] = target: Cytochrome P450 1A2 (Homo sapiens, UniProt P05177); assay: Inhibition of human recombinant CYP1A2 upto 30 uM; type: ADME; conditions: recombinant enzyme
Outline: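 Recombinant human cytochrome P-450 isoforms were tested with fluorescent P-450 substrates, at test concentrations up to 30 µM.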

[43] = Protein binding in rat plasma; type: ADME, cell-free; conditions: read-out: PPB (converted)
[44] = Inhibition of chymotrypsin-like activity of human 20S proteasome in Molt4 cells; type: cell-based; conditions: molt-4
Outline: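 Intact human leukemia Molt-4 cells were given the cell-permeable fluorogenic chymotrypsin-like substrate MeOSuc-FLF-AFC, so the read-out also reflects inhibitor cell permeability. Potency is reported as EC50.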

[45] = AUC (0 to infinity) in Sprague-Dawley rat at 0.2 mg/kg, iv; type: ADME, organism-based; parameters: dose 0.2 mg/kg, route intravenous, time infinity; conditions: plasma; outline: as §3
[46] = Metabolic stability in dog liver microsomes; type: ADME, Canis lupus familiaris, Microsome
[47] = target: Tissue-type plasminogen activator (Homo sapiens) (UniProt P00750); assay: Inhibition of human TPA at 10 uM
Sequence of Tissue-type plasminogen activator (Homo sapiens) (P00750 36-562 limits assumed): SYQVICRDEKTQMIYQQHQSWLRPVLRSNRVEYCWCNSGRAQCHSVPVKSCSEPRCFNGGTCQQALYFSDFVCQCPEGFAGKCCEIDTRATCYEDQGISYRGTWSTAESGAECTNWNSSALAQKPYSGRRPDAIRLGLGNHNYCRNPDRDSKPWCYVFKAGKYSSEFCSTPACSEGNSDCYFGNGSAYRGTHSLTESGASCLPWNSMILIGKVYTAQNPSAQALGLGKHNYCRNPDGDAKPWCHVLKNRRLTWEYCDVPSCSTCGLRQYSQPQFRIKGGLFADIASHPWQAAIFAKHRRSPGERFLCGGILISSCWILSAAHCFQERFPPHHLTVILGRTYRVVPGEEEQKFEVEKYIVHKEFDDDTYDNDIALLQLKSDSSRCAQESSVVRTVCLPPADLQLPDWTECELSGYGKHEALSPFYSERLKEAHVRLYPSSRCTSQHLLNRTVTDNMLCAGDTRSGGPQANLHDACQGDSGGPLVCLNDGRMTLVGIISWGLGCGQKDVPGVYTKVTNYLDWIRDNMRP

Sequence of Caspase-7 (Homo sapiens) (P55210 24-198 limits assumed): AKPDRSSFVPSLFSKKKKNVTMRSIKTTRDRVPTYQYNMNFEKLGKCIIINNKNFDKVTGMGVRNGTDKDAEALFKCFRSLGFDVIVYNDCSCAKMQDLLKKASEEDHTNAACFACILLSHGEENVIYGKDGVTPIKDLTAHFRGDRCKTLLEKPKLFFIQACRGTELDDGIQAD
Sequence of Caspase-7 (Homo sapiens) (P55210 207-303 limits assumed): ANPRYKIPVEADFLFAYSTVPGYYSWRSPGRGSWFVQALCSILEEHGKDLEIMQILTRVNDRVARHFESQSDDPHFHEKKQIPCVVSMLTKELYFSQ
Sequence of Stromelysin-1 (Homo sapiens) (P08254 100-477 limits assumed): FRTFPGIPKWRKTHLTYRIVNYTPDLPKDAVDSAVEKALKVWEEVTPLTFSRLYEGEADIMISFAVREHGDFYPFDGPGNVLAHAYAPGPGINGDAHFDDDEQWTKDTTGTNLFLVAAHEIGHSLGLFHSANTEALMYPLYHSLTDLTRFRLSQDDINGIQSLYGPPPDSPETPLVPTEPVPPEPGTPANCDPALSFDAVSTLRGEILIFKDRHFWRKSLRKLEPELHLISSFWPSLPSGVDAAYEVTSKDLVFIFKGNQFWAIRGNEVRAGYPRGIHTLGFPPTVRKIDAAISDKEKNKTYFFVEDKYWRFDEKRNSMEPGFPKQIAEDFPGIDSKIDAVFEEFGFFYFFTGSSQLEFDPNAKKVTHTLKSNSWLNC
Sequence of Cathepsin S (Homo sapiens) (P25774 115-331 limits assumed): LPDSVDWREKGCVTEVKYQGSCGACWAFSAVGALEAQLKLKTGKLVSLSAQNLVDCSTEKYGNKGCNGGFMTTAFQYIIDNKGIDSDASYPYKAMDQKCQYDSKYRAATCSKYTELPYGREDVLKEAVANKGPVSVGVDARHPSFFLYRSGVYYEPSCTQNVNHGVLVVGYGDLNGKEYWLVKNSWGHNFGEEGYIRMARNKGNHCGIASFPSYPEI
Sequence of Cytochrome P450 3A4 (P08684 whole entry): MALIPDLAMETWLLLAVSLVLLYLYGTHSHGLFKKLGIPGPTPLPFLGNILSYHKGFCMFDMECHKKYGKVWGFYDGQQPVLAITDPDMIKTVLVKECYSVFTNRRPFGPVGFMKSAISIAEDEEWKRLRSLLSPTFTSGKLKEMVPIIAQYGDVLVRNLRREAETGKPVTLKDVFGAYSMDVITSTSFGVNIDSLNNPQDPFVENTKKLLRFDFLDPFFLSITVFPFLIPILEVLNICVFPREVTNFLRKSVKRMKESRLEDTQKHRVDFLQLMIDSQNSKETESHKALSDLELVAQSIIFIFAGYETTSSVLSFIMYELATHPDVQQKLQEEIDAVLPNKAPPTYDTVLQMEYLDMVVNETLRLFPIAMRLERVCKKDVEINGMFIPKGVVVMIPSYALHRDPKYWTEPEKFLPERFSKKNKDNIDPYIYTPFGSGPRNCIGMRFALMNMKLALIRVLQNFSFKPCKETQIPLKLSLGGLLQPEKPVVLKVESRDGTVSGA
Sequence of Dipeptidyl peptidase 1 (Bos taurus) (Q3ZCJ8 25-134 limits assumed): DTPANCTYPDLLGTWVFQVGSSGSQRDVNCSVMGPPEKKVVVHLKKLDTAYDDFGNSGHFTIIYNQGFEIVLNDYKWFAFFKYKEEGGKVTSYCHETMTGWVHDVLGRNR
Sequence of Dipeptidyl peptidase 1 (Bos taurus) (Q3ZCJ8 231-394 limits assumed): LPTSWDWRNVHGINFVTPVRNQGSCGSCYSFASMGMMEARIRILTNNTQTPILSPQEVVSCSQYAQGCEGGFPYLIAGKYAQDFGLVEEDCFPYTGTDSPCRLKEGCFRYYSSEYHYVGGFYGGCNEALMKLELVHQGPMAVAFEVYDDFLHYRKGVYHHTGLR
Sequence of Dipeptidyl peptidase 1 (Bos taurus) (Q3ZCJ8 395-463 limits assumed): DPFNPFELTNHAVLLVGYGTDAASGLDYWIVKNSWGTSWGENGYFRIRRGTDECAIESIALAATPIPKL
Sequence of Caspase-3 (Homo sapiens) (P42574 29-175 limits assumed): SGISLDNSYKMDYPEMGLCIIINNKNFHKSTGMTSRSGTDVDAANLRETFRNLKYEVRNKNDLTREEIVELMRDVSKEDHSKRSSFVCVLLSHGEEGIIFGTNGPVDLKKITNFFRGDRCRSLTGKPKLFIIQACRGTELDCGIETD
Sequence of Caspase-3 (Homo sapiens) (P42574 176-277 limits assumed): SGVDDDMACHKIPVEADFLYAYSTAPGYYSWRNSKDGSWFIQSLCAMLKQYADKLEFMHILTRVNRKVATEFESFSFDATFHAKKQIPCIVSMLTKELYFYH
Sequence of Matrilysin (Homo sapiens) (P09237 whole entry): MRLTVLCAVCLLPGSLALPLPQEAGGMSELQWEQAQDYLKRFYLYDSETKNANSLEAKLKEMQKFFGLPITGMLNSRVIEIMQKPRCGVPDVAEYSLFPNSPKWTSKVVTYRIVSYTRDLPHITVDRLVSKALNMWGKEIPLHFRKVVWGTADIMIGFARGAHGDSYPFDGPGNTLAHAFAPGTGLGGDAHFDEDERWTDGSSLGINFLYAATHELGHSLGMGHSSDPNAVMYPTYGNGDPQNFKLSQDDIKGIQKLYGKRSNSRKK
Sequence of Cytochrome P450 2C19 (P33261 whole entry): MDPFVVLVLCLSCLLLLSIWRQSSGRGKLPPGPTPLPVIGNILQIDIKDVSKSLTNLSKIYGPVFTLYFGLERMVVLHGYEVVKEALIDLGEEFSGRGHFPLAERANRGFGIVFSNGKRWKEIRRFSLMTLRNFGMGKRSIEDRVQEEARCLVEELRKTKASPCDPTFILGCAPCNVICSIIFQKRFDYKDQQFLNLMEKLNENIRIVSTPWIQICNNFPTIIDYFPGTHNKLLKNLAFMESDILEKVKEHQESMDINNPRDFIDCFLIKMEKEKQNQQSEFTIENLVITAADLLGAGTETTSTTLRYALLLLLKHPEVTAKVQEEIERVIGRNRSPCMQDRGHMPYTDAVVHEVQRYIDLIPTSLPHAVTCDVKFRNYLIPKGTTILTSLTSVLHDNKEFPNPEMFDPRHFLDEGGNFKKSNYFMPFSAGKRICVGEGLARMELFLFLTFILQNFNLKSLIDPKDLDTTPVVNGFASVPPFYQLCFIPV
Sequence of Coagulation factor VII (Homo sapiens) (P08709 61-212 limits assumed): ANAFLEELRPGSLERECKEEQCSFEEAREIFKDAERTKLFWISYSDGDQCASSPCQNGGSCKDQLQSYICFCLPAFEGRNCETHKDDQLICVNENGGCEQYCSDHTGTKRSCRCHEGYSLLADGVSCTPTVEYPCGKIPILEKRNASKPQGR
Sequence of Coagulation factor VII (Homo sapiens) (P08709 213-466 limits assumed): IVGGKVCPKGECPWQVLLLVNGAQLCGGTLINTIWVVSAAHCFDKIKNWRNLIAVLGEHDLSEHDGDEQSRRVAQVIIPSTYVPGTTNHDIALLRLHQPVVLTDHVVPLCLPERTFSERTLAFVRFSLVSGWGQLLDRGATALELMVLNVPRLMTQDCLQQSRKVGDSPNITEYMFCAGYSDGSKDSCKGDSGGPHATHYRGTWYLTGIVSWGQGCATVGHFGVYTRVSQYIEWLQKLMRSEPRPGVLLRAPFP
Sequence of Neutrophil collagenase (Homo sapiens) (P22894 101-467 limits assumed): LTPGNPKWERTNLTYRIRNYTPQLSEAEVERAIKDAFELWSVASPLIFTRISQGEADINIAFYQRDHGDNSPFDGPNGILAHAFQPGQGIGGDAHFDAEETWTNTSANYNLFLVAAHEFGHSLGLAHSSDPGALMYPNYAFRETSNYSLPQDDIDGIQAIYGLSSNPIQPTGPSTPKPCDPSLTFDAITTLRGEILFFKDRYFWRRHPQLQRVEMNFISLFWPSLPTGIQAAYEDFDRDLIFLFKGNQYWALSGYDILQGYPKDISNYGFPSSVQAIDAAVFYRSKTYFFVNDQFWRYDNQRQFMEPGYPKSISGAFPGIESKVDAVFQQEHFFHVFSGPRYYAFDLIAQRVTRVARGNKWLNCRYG
Sequence of Cathepsin D (Homo sapiens) (P07339 65-162 limits assumed): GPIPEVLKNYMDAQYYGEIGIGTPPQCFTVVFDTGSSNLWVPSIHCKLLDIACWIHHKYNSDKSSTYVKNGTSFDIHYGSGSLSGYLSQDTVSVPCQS
Sequence of Cathepsin D (Homo sapiens) (P07339 169-412 limits assumed): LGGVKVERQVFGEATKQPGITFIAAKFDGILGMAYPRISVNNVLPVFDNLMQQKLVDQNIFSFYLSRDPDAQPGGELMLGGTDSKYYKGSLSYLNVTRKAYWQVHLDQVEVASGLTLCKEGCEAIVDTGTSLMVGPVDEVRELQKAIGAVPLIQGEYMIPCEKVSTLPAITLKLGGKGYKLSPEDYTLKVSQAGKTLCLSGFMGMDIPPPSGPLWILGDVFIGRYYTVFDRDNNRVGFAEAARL
Sequence of Cathepsin G (Homo sapiens) (P08311 whole entry): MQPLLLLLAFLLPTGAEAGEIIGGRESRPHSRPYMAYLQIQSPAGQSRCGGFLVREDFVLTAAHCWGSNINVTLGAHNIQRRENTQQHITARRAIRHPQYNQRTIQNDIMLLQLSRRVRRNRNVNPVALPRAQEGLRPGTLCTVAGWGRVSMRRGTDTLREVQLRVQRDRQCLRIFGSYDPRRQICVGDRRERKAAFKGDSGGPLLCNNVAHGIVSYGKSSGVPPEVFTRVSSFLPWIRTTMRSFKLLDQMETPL

In the case of CC(C)C[C@H](NC(=O)[C@@H](NC(=O)c1cccc(-c2ccccc2)n1)[C@@H](C)O)B(O)O [DELANZOMIB], the inhibition [1] is reported as -8%, the IC50 [2] is reported as 0.0137 µM and the AUC(0-inf) [3] is reported as 2850 ng·h/mL. For the same compound, the inhibition [4] was -3%, the inhibition [5] was 59% and the inhibition [6] was 4%. For the same compound, the Activity [7] was “inactive”, the half-life [8] was 53 h and the inhibition [9] was 6%. The Activity [10] was “Not Active”, the inhibition [11] was 0% and the IC50 [12] was 3.5 µM. For the same compound, the inhibition [13] was 27%, the inhibition [14] was 12% and the Vd [15] was 18.1 L/kg. For the same compound, the inhibition [16] was 86%, the inhibition [17] was 1% and the inhibition [18] was -3%. It also gave an inhibition [19] of 2%, an IC50 [20] of 3.53 µM and a half-life [21] of 86 h. The inhibition [22] was 2%, the inhibition [23] was -1% and the inhibition [24] was 72%. The half-life [25] was 71 h, the half-life [26] was over 0.667 h and the fraction unbound [27] was 0.001. The inhibition [28] was 1%, the clearance [29] was 3.17 mL/min/kg and the Activity [30] was “Not Active”. It also gave an IC50 [31] of 3.55 µM, an inhibition [32] of 80% and an inhibition [33] of 12%. The inhibition [34] was -1%, the AUC(0-inf) [35] was 2200 ng·h/mL and the inhibition [36] was 1%. For the same compound, the inhibition [37] was -3%, the inhibition [38] was 13% and the bioavailability [39] was 54%. The inhibition [40] was 0%, the inhibition [41] was 0% and the Activity [42] was “Not Active”. The fraction unbound [43] was 0.001, the EC50 [44] was 0.0135 µM and the AUC(0-inf) [45] was 1030 ng·h/mL. The half-life [46] was over 0.667 h and the inhibition [47] was 0%.
